Screening results (PubChem)
Most compounds without a hit are left out; they make up all but 1.5% or so of the library.
MLL AF4-AF9 inh: MLL-AF4/AF9 protein interaction inhibition. AlphaScreen, biotin-AF4 peptide binding to FLAG-AF9. inhibition, % at 10 µM. 350,000 compounds, 0.47% hits;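 active means every replicate reaching a set inhibition limit, whatever the replicate mean, cut at about 25% in these data; inconclusive means mean inhibition reaches that limit but some replicates miss it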
dFosB activator: activators of mouse delta FosB homodimer; activation, % at 25 µM; P13346; 340,000 compounds, 0.99% hits; AID 493131; purified delta FosB, TAMRA-CDK5 oligo fluorescence polarization; percent of positive-control signal above neutral wells;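 active means mean activation above about 17%, with every replicate also reaching it, limit read from the data, passing the limit was not always enough; inconclusive means only one of the two conditions met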
Target sequence (P13346 whole entry, looked up): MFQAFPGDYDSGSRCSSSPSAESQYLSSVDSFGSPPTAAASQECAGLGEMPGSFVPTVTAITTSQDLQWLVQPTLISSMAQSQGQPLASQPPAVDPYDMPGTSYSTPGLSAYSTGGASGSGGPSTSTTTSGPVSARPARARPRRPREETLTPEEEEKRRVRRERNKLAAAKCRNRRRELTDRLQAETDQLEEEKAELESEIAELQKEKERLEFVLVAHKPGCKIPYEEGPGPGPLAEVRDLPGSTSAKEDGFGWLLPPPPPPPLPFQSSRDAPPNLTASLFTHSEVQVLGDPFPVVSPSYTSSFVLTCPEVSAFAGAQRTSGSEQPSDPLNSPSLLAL
RAD54 inh: blocks human RAD54 Holliday junction branch migration; Q92698; FAM/BHQ fluorescence; inhibition, % at 10.4 µM; 360,000 compounds, 0.14% hits;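 active means mean normalized replicate activity at least 40 and at least half of replicates scoring 40 or more; inconclusive means only one of the two criteria met; inactive means mean below 40 and under half of replicates reaching 40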;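 further: inhibitors cause a drop in the FAM fluorescence signal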
RAD52 inh: RAD52 (human) annealing inhibition | recombinant RAD52 DNA annealing, FRET fluorescence | P43351 | inhibition, % at 18.7 µM | 360,000 compounds, 0.46% hits;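 active means every replicate showing at least 50% inhibition; inconclusive means mean inhibition at least 50% but not in every replicate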
S100A4 inh HTS: S100A4-myosin IIA interaction inhibition; S100A4/TAMRA-MyoIIA peptide fluorescence polarization; inhibition, % at 10.7 µM; 360,000 compounds, 0.14% hits;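 active means mean inhibition of at least 70% across replicates, with every replicate also reaching that level; inconclusive means mean inhibition reaches 70% but some replicates fall short; inactive means mean inhibition below 70%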
Target sequence (P26447 whole entry, looked up): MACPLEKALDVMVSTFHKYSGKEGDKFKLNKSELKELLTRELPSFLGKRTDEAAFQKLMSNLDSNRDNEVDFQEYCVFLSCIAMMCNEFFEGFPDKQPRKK
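Compound dosing: one dose per compound; test system: human S100A4 monomer with TAMRA-labelled myosin IIA peptide; probe or stimulus: TAMRA-labelled myosin IIA heavy-chain peptide probe, 5 nM; medium: HEPES buffer with Ca2+, pH 7.2; schedule: 5 min incubation before reading; benchmarks: neutral control DMSO, positive control TFP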
Large screens that a line does not name were inactive.

COC(=O)[C@]1(C)C[C@H]1[C@H](NP(=O)(c1ccccc1)c1ccccc1)c1ccccc1	S100A4 inh HTS 84
CN1CCN(c2ccc3nccnc3c2)CC1	none (no result: RAD54 inh)
CCCNC(=O)[C@@H]1[C@@H](CO)[C@@H]2Cn3c(cccc3=O)[C@@H]2N1CC	none (no result: dFosB activator, RAD54 inh)
c1ccc2c(c1)[nH]c1cnccc12	none
N[C@@H](Cc1ccc(N(CCCl)CCCl)cc1)C(=O)O	none
CN(C)c1ccc(-[n+]2c(-c3ccccc3)cc(-c3ccccc3)cc2-c2ccccc2)cc1	MLL AF4-AF9 inh 31 (no result: RAD54 inh)
COc1ccccc1N1CCN(CCc2c[nH]c3cc4c(cc23)OCO4)CC1	MLL AF4-AF9 inh 30 (no result: RAD54 inh)
CC[C@H]1C=C(C(=O)N[C@@]2(C(=O)O)C[C@H]2CC)[C@H]2CCC(=O)[C@H]2C1	none (no result: dFosB activator, RAD54 inh)
CN1CC(C(=O)c2ccc(Cl)cc2)C(c2ccc(N(C)C)cc2)C1 (stereo not given)	MLL AF4-AF9 inh 40 (no result: RAD54 inh)
Cc1ccccc1-c1ccc([C@@H]2[C@@H](CO)N3CCCCN(C(=O)Cc4ccccn4)C[C@@H]23)cc1	none (no result: dFosB activator)
COc1ccccc1N1CCN(Cc2ccc(F)cc2)CC1	none (no result: MLL AF4-AF9 inh, RAD52 inh, S100A4 inh HTS)
COc1ccc2c3c([nH]c2c1)C(C)NCC3 (stereo not given)	MLL AF4-AF9 inh 30
O=C(Cc1cccnc1)N1CCCCN2[C@H](CO)[C@H](c3ccc(C#CC4CC4)cc3)[C@H]2C1	none (no result: dFosB activator)
c1ccc(-c2ccncc2)cc1	S100A4 inh HTS 99
COc1cccc2c1C(=O)c1c(O)c3c(c(O)c1C2=O)CC(O)(C(C)=NO)CC3OC1CC(N)C(O)C(C)O1 (stereo not given)	MLL AF4-AF9 inh inconclusive, S100A4 inh HTS active (no result: RAD54 inh)
CCCC#Cc1ccc([C@H]2[C@H]3CN(C(=O)Cc4ccccn4)CCCCN3[C@H]2CO)cc1	none (no result: dFosB activator)
O=c1[nH]c(=S)n(Cc2ccc(F)cc2)c(O)c1C=NCc1ccc2c(c1)OCO2	dFosB activator 40 (no result: RAD54 inh)
O=C(NCC1=C(c2ccc3ccccc3c2)C[C@@H]2CC[C@H]1N2Cc1ccco1)c1ccncc1	none (no result: dFosB activator)
O=C(O)c1cccc2c1NC(c1cccc([N+](=O)[O-])c1)C1CC(Sc3ccccc3[N+](=O)[O-])C(Cl)C21 (stereo not given)	MLL AF4-AF9 inh 27 (no result: RAD54 inh)
COc1ccc(CCn2c(O)c(C=Nc3ccc(NC(C)=O)cc3)c(=O)[nH]c2=O)cc1OC	dFosB activator 23
O=C(O)Cn1cc(/C=C2\C(=O)NC(=O)N(c3ccc(Br)cc3)C2=O)c2ccccc21	S100A4 inh HTS 101 (no result: RAD54 inh)
CN1CCC(N(C)c2nc(-c3ccc([N+](=O)[O-])cc3)nc3ccccc23)CC1	dFosB activator 30 (no result: MLL AF4-AF9 inh, RAD54 inh, RAD52 inh, S100A4 inh HTS)
COC(=O)[C@@H]1[C@@H](CO)[C@@H]2Cn3c(ccc(C4=CCCC4)c3=O)[C@H]1N2CC1CCCC1	none (no result: dFosB activator, RAD54 inh)
Cc1cccc(S(=O)(=O)N2[C@@H]3Cn4c(ccc(-c5ccc(F)cc5)c4=O)[C@H]2[C@@H](C(=O)O)[C@@H]3CO)c1	none (no result: dFosB activator, RAD54 inh, RAD52 inh)
Fc1ccc(C(OCCN2CCN(CCCc3ccccc3)CC2)c2ccc(F)cc2)cc1	MLL AF4-AF9 inh 29
NC(Cc1ccc(O)cc1)C(=O)NN=Cc1ccc(N(CCCl)CCCl)cc1 (stereo not given)	dFosB activator 32
Cc1ccc(N2C(=O)NC(=O)/C(=C\c3cn(CC(=O)O)c4ccccc34)C2=O)cc1	S100A4 inh HTS inconclusive
COC(=O)[C@@H]1[C@@H](CO)[C@@H]2Cn3c(cccc3=O)[C@H]1N2C(=O)C1CC1	none (no result: dFosB activator)
CCCN1[C@@H]2Cn3c(ccc(-c4ccc(F)cc4)c3=O)[C@H]1[C@@H](C(=O)OC)[C@@H]2CO	RAD52 inh 53 (no result: dFosB activator)
COCC#Cc1ccc([C@H]2[C@H](CO)N3CCCCN(C(=O)Cc4ccccn4)C[C@@H]23)cc1	none (no result: dFosB activator)
Nc1ccc2ccc3cccc[n+]3c2c1	dFosB activator 32
CCCNC(=O)N1[C@@H]2Cn3c(ccc(-c4cccc(C(=O)N(C)C)c4)c3=O)[C@H]1[C@@H](C(=O)O)[C@@H]2CO	none (no result: dFosB activator, RAD54 inh)
C/C=C/c1ccc(C2[C@@H]3CN(Cc4cocn4)C[C@H]2N3)cc1 (stereo not given in full)	MLL AF4-AF9 inh 29, RAD52 inh 56 (no result: dFosB activator, RAD54 inh)
COC(=O)[C@H]1C[C@@H]1[C@H](NP(=O)(c1ccccc1)c1ccccc1)c1ccccc1	none
CCC(=O)N1[C@@H]2c3ccc(-c4ccc(F)cc4)c(=O)n3C[C@H]1[C@H](CO)[C@H]2C(=O)OC	none (no result: dFosB activator)
CN(C)C(=O)[C@@H]1[C@@H](CO)[C@@H]2Cn3c(cccc3=O)[C@H]1N2CC1CC1	none (no result: dFosB activator)
O=C(C1CC1)N1C[C@@H]2N[C@H](C1)[C@@H]2c1ccc(-c2ccncc2)cc1	none (no result: dFosB activator, RAD54 inh)
CN1CCN(c2ccc(N)c(N3CCN(C)CC3)c2)CC1	dFosB activator 56 (no result: MLL AF4-AF9 inh, RAD54 inh, RAD52 inh, S100A4 inh HTS)
CN(C)CC#Cc1ccc([C@@H]2[C@@H](CO)N3CCCCN(C(=O)Cc4ccccn4)C[C@H]23)cc1	RAD52 inh 61 (no result: dFosB activator)
CN(c1ccc(O)cc1)c1ccc([N+](=O)[O-])c2nonc12	MLL AF4-AF9 inh 27 (no result: dFosB activator)
CCOc1ccc(N=Cc2c(O)n(CCc3ccc(OC)c(OC)c3)c(=O)[nH]c2=O)cc1	none (no result: RAD54 inh)
COc1cc2c(cc1O)C[C@H]1c3c(cc(O)c(OC)c3-2)CCN1C	none
CCN(CC)P(=O)(NC(=O)C(Cl)(Cl)Cl)N(CC)CC.[Cl-].[Cl-].[Cl-].[Nd+3]	dFosB activator 41
CN1[C@@H]2c3cccc(=O)n3C[C@H]1[C@H](CO)[C@H]2C(=O)NCC1CC1	none (no result: dFosB activator)
CN(C)CC#Cc1ccc([C@@H]2[C@@H](CO)N3CCCCN(C(=O)Cc4ccccn4)C[C@@H]23)cc1	none (no result: dFosB activator)
CN1CCc2cc(O)cc3c2[C@H]1Cc1ccc(O)c(O)c1-3	RAD52 inh 95
O=c1c(C=NCCN2CCNCC2)c(O)n(C2CCCCC2)c(=O)n1C1CCCCC1	dFosB activator 41 (no result: MLL AF4-AF9 inh, RAD52 inh, S100A4 inh HTS)
O=C(NCC1=C(c2ccc3ccccc3c2)C[C@@H]2CC[C@H]1N2Cc1ccco1)c1ccc([N+](=O)[O-])cc1	MLL AF4-AF9 inh 28 (no result: dFosB activator)
COC(=O)[C@@H]1[C@@H](CO)[C@@H]2Cn3c(ccc(-c4cccc(C(=O)N(C)C)c4)c3=O)[C@H]1N2CC1CC1	none (no result: dFosB activator, RAD54 inh)
CC=Cc1ccc2n(c1=O)C[C@H]1[C@H](CO)[C@@H](C(=O)O)[C@@H]2N1S(=O)(=O)c1ccccc1C (mixture of isomers)	none (no result: dFosB activator)
Cc1c2ccncc2c(C)c2c1[nH]c1ccccc12	dFosB activator 55, RAD54 inh 51 (no result: RAD52 inh)
O=[N+]([O-])c1ccc(N2CCCCCC2)c2ncccc12	MLL AF4-AF9 inh 27 (no result: RAD54 inh)
C/C=C/c1ccc(C2[C@@H]3CN(Cc4nccs4)C[C@H]2N3)cc1 (stereo not given in full)	none (no result: dFosB activator, RAD54 inh)
CCCN1CCc2cc(O)cc3c2[C@H]1Cc1ccc(O)c(O)c1-3	MLL AF4-AF9 inh inconclusive, RAD54 inh 63, RAD52 inh 96
